Measured values pooled from the literature.
CYP3A4: Cytochrome P450 3A4 (CYP3A4, Homo sapiens, UniProt P08684)

| SMILES | tested on | assay | test system | conditions | endpoint | result |
| --- | --- | --- | --- | --- | --- | --- |
| Cc1cc(C)nc(Nc2ncc(C(=O)NCCc3c(C)[nH]c4ccccc34)cn2)c1 |  | metabolic stability | cynomolgus monkey, liver microsomes | 1 µM | microsomal CLint | 99 µL/min/mg |
| O=C(Nc1ncc([N+](=O)[O-])s1)c1cccs1 | BHK-21 | cell growth or viability, MTT |  |  | CC50 | > 1 µM |
| Cc1cccc(F)c1N1CCC(N2Cc3cn(CC(C)(F)F)nc3N(Cc3ccccc3C(F)(F)F)C2=O)CC1 | CYP3A4 | enzyme activity, inhibitor | human, liver microsomes | midazolam probe | IC50 | > 10 µM |
| CCC[C@@](N)(CO)CCc1ccc(OCCCCCC(C)C)cc1 |  |  | mouse, plasma | oral, 10 mg/kg | Cmax | 161 nM |
| C[C@]12CC[C@H](n3ccnc3)CC1=CC[C@@H]1[C@@H]2CC[C@]2(C)C(n3cnc4ccccc43)=CC[C@@H]12.Cl.Cl |  |  | male CD-1 mouse, plasma | oral, 10 mg/kg | Cmax | 1510 ng/mL |
| NCCc1ccccn1 | CYP3A4 | enzyme activity, inhibitor |  |  | IC50 | 5000 µM |
| S=C(Nc1ccc2c(c1)Cc1ccccc1-2)Nc1ccc2c(c1)Cc1ccccc1-2 | BHK-21 | cell growth or viability, MTT |  | 42 h | CC50 | 236 µM |
| CCS(=O)(=O)N1CC(CC#N)(n2cc(-c3ncnc4[nH]ccc34)cn2)C1 | Vero | cell growth or viability, resazurin |  |  | CC50 | > 60 µM |
| NC(=O)C(NC(=O)C1CC(c2ccccc2)C1)c1ccccc1 (centres unmarked) | BHK-21 | cell growth or viability, MTT |  |  | CC50 | > 100 µM |
| Cc1nc2c([nH]1)c(=O)n(C)c(=O)n2Cc1ccco1 | Cytochrome P450 1A2 (CYP1A2, Homo sapiens, UniProt P05177) | enzyme activity, inhibitor | human, liver microsomes | 40 µM | inhibition | 71% |
| O=C(Nc1ccc(O)cc1)c1ccccc1O | BHK-21 | cell growth or viability, MTT |  |  | CC50 | > 1000 µM |
| COC(=O)C1CCN(C(=O)c2ccc(NCc3cnc4nc(N)nc(N)c4n3)cc2)CC1 | CYP3A4 | enzyme activity, inhibitor, luciferase |  | 10 µM | inhibition | -13.4% |
| O=C(Nc1ncc([N+](=O)[O-])s1)c1ccccc1O | BHK-21 | cell growth or viability, MTT |  |  | CC50 | > 1000 µM |
| CCCCCCCC(=O)N[C@@H](CCCCN)C(=O)N[C@@H](CCCCN)C(=O)N[C@@H](C)C(=O)N[C@@H](CC(C)C)C(=O)N[C@@H](CCCCN)C(=O)N[C@@H](CC(C)C)C(=O)N[C@@H](C)C(=O)N[C@@H](CCCCN)C(=O)N[C@@H](CCCCN)C(=O)N1CCC[C@H]1C(=O)N[C@@H](CC(C)C)C(=O)N[C@@H](CCCCN)C(=O)N[C@@H](CC(C)C)C(=O)N[C@@H](CC(C)C)C(=O)N[C@@H](CCCCN)C(N)=O |  |  | female CD-1 mouse, blood | intravenous, 3 mg/kg, single dose | Cmax | 1420 ng/mL |
